Screening data as filed in PubChem.
Most compounds without a hit are left out; they make up all but 3.5% or so of the library.
RGS4 act: potentiators or activators of RGS4; HEK293 M3R/inducible RGS4, carbachol calcium flux Fluo4; hits give low values; B-score at 10 µM; hit rate 0.92% among 310,000; AID 463111;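 active = B-score of the integrated calcium signal more than 4 SD below the library mean, with starting fluorescence not abnormally high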;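 also: negative B-score means reduced calcium response which marks RGS4 activation or potentiation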
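Reagent: ECmax carbachol challenge; Test system: M3R-expressing HEK293 line, RGS4 induced by doxycycline; Schedule: overnight RGS4 induction, 30 min dye load 37 °C, 20 min compound RT; Detection: calcium dye Fluo4 fluorescence; Read-out: Agonist-evoked peak-minus-minimum fluorescence over baseline, integrated ratio, B score.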
MrgX1 antag: antagonists of human MrgX1 receptor; MRGX1-HEK293 calcium flux, Fluo-4, BAM8-22 antagonism; hits give low values; B-score at 10 µM; Q96LB2; AID 588676; hit rate 1.3% among 310,000;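 active = calcium-response B-score plate-corrected more than 3 library SD below zero, starting fluorescence within 5 deviations, no agonist response on first addition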;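 also: peak minus trough fluorescence over baseline after final BAM8-22 challenge near maximal dose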
Target sequence (Q96LB2 whole entry, looked up): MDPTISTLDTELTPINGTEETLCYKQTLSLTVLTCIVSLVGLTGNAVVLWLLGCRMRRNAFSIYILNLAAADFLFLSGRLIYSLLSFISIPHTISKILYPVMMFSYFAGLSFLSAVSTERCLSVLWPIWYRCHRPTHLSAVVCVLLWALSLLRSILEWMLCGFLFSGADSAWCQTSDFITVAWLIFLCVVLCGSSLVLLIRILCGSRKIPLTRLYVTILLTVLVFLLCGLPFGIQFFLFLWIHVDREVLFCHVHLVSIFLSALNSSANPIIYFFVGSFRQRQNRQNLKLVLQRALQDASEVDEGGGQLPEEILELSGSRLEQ
MrgX1 agonist: human MrgX1 receptor agonism, primary screen; hit rate 0.44% among 310,000; MrgX1-HEK293 cells, Fluo-4 calcium fluorescence, agonist mode; hits give high values; B-score at 10 µM; AID 588627;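 active = calcium response B-score plate-corrected fluorescence ratio at least 3 library SD, with starting fluorescence B-score inside 5 SD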
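Test system: HEK293 cells stably expressing human MrgX1 receptor; amount: 15,000 cells per well; doses: compound delivered in addition one of three; times: overnight plating before 1 h dye loading; detection: Fluo-4 NW calcium-flux fluorescence, kinetic read; read-out basis: B-scored fluorescence response ratio; controls: positive and negative controls per plate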
MrgX1 allo act: allosterically activates human MrgX1 receptor signaling; MrgX1-HEK293, Fluo-4 calcium flux, FDSS; hits give high values; B-score at 10 µM; hit rate 0.63% among 310,000; AID 588675;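 active = plate-corrected calcium response at least 3 library SD above typical, normal starting fluorescence, not activating the receptor alone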;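 also: compound read alongside a low EC10 to EC30 dose of BAM8-22 agonist; peak minus trough fluorescence over baseline measured at the second addition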
RGS4 block: human RGS4 inhibition; P49798; HEK293 M3R/RGS4 inducible, Fluo-4 calcium flux; hits give high values; triggered by carbachol at its EC20; B-score at 10 µM; hit rate 0.45% among 310,000;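 active = B-score, a plate-corrected calcium signal, over three deviations above library mean, with baseline fluorescence within five deviations of library mean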;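 also: RGS4 expression induced by doxycycline in cells with stable M3 receptor; B-score is computed from the integrated fluorescence ratio over baseline after carbachol; higher B-score means a larger calcium signal and so more RGS4 inhibition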
Target sequence (P49798 whole entry, looked up): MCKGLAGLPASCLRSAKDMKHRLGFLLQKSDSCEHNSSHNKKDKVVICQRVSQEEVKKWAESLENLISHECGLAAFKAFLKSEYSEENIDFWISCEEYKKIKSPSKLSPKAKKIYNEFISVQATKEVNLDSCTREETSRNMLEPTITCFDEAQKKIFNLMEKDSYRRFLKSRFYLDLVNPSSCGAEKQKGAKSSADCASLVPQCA
RGS4 inh valid: RGS4 inhibitor validation; shares compounds with RGS4 block; HEK293 M3R/RGS4, carbachol calcium Fluo-4 fluorescence; carbachol added at its EC20; 0 = buffer wells, 100 = carbachol control; calcium response, % at 10 µM; hit rate 65% among 1,700; AID 492999;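 active = duplicate-averaged calcium response above the buffer-only control mean plus 5 SD of those controls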;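 also: integrated fluorescence ratio F max minus min over baseline F0; higher response in RGS4-induced cells means RGS4 inhibition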
M3R Ca ctr: checks RGS4 inhibitor effects in non-induced HEK293 M3R cells. AID 493000. shares compounds with RGS4 block. carbachol calcium Fluo-4; submaximal (EC20) carbachol stimulus; buffer wells 0%, carbachol control wells 100%. activity (percent), % at 10 µM. hit rate 20% among 1,900; call rule not given here;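 also: RGS4 induction absent so cells express M3R without RGS4; higher means more calcium signal and flags a non-specific hit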
RGS4 inh ctr2: second counter-screen for RGS4 inhibitors: non-induced cells without carbachol; shares compounds with RGS4 block; HEK293 M3R/RGS4 non-induced, Fluo-4 calcium, no carbachol; normalised: buffer wells 0%, carbachol wells 100%; calcium response (agonist-mode artifact), % at 10 µM; hit rate 22% among 1,900; AID 493001;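 active = duplicate-averaged calcium rise in uninduced cells above buffer wells' mean plus 5 SD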
Starred values were filed as active, the others as inactive; i = inactive; . = no result given.

SMILES | RGS4 act | MrgX1 antag | MrgX1 agonist | MrgX1 allo act | RGS4 block | RGS4 inh valid | M3R Ca ctr | RGS4 inh ctr2
COc1ccc2c(c1)cc1c(=O)n(CC(=O)NC(C)CCc3ccccc3)nc(C)n12 (centres undefined) | i | i | i | i | i | . | . | .
COc1ccc(C(=O)/C=C/c2ccccc2)c(O)c1 | i | i | i | i | i | i | i | i
CN1CCN(CCOc2ccc(-c3ccccc3)cc2)CC1 | i | i | i | i | i | . | . | .
CCOC(=O)[C@@H]1[C@H]2COc3ccccc3[C@@H]2N2C(=O)N(c3cccc(Cl)c3)C(=O)[C@]12C | i | i | i | i | i | i | i | i
Cc1cc(Cl)ccc1N(CC(=O)N=Nc1c(O)[nH]c2ccccc12)S(C)(=O)=O | i | i | i | i | 4.93* | 5.5%* | i | i
Cc1cccc(C2c3[nH]c4ccccc4c3CCN2C(=O)Cc2n[nH]c(C)n2)n1 (centres undefined) | i | i | i | i | i | . | i | i
CCN(CCO)c1nc(SC)nc2c1sc1nc(-c3ccco3)c3c(c12)CCC3 | i | i | i | i | i | i | i | i
CCOc1c2ccccc2nn1CCO | . | i | i | i | . | . | . | .
O=C(NC1CCN(S(=O)(=O)c2cccc(F)c2)CC1)c1cccc(F)c1 | i | i | i | i | i | . | . | .
CCc1nnc(NS(=O)(=O)c2ccc(Nc3ccc4nonc4c3[N+](=O)[O-])cc2)s1 | i | i | i | i | i | . | . | .
CSc1ccc(CNc2nc3ccccc3n3cnnc23)cc1 | i | i | i | i | i | . | . | .
Cc1cnc(CN(C)Cc2c(C(=O)N3CCc4ccccc4C3)nc3ccc(Cl)cn23)[nH]1 | i | i | i | i | i | . | . | .
Cn1c(N)c(C(=O)COC(=O)CCCOc2ccc(Cl)cc2Cl)c(=O)n(C)c1=O | i | i | i | i | i | . | . | .
CC(=O)Nc1cccc(C(=O)/C=C/c2ccc(C)cc2)c1 | i | i | i | i | i | i | i | i
CCOC(=O)[C@@H]1[C@H]2COc3ccc(Br)cc3[C@@H]2N2C(=O)N(c3cccc(F)c3)C(=O)[C@@]12C | i | i | i | i | i | . | . | .
OCC(O)C1OC(Nc2ccc(Cl)cc2)C(O)C1O (centres undefined) | i | i | i | i | i | . | . | .
O=C(CCn1cccn1)N1CCCC(N2CCN(c3cccc(C(F)(F)F)c3)CC2)C1 (centres undefined) | i | i | i | i | i | . | . | .
CN(C)c1ccc(C(CNS(=O)(=O)c2ccc3ccccc3c2)N2CCOCC2)cc1 (centres undefined) | i | i | i | i | 5.18* | 5.0%* | i | i
OC(CCN1CCCC1)(c1ccccc1)C1CCCCC1 (centres undefined) | i | i | i | i | i | . | . | .
COc1cccc(N2C(=NC(=O)C3CCCCC3)SC3CS(=O)(=O)CC32)c1 (centres undefined) | i | i | i | i | i | . | . | .
COc1ccc(S(=O)(=O)NCCC(=O)NCc2ccc(F)cc2)cc1 | i | i | i | i | i | . | i | i
Cc1ccccc1CN1CCCC(C(=O)Nc2ccc(-c3ccn[nH]3)cc2)C1 (centres undefined) | i | i | i | i | i | . | . | .
CCn1c(=O)cc(SCC(=O)Nc2cccc(C)n2)c2ccccc21 | i | i | i | i | i | . | . | .
COc1cc(OC)c(OC)cc1/C=N/NC(=O)CSc1ccccc1F | i | i | i | i | i | . | . | .
CCOc1ccc(-c2c(C(=O)N/N=C/c3ccc(C)cc3)nnn2-c2nonc2N)cc1 | i | i | i | i | i | i | i | i
SMILES | RGS4 act | MrgX1 antag | MrgX1 agonist | MrgX1 allo act | RGS4 block | RGS4 inh valid | M3R Ca ctr | RGS4 inh ctr2
CCc1cccc(CC)c1NC(=S)NCCc1c(C)[nH]c2ccc(C)cc12 | i | i | i | i | i | . | i | i
Oc1[nH]c2ccc(Br)cc2c1N=NC(=S)Nc1ccc(F)cc1 | i | i | i | i | 7.28* | 11.5%* | i | i
CN1CCN(C(=S)NC(=O)c2cccc(S(=O)(=O)N(C)C)c2)CC1 | i | i | i | i | i | . | . | .
O=C(CCn1c(=O)oc2ccccc21)Nc1cccc([N+](=O)[O-])c1 | i | i | i | i | i | . | . | .
COc1ccc(OC)c(-c2nc3ccccc3nc2-c2ccccc2)c1 | i | i | i | i | i | i | i | i
Cc1ccccc1/C=C/C(=O)c1ccc([N+](=O)[O-])o1 | i | i | i | i | 6.65* | 24.5%* | i | i
CCCCc1cc(=O)oc2cc(OCC(=O)NCc3ccccn3)c(Cl)cc12 | i | i | i | i | i | . | . | .
CCOC(=O)[C@@H]1[C@H]2COc3ccccc3[C@@H]2N2C(=O)N(c3ccc(F)cc3)C(=O)[C@]12C | i | i | i | i | i | i | i | i
COc1ccc(OC(=O)COc2cccc(C)c2)cc1 | i | i | i | i | i | . | . | .
Cc1ccc(-c2cc(-c3ccc(Cl)cc3)c(C#N)c(N)n2)o1 | i | i | i | i | 6.29* | 5.0%* | i | 12.5%*
